# Experimental data: ChEMBL document CHEMBL1140884, “Oligodeoxyribonucleotide-based antagonists for Toll-like receptors 7 and 9” (2009)
# Active and inactive are the calls of the source. The rule behind the calls is not given here.
# Molecular target: T1, Toll-like receptor 9 (Mus musculus) (UniProt Q9EQU3)
# T1 sequence (whole entry): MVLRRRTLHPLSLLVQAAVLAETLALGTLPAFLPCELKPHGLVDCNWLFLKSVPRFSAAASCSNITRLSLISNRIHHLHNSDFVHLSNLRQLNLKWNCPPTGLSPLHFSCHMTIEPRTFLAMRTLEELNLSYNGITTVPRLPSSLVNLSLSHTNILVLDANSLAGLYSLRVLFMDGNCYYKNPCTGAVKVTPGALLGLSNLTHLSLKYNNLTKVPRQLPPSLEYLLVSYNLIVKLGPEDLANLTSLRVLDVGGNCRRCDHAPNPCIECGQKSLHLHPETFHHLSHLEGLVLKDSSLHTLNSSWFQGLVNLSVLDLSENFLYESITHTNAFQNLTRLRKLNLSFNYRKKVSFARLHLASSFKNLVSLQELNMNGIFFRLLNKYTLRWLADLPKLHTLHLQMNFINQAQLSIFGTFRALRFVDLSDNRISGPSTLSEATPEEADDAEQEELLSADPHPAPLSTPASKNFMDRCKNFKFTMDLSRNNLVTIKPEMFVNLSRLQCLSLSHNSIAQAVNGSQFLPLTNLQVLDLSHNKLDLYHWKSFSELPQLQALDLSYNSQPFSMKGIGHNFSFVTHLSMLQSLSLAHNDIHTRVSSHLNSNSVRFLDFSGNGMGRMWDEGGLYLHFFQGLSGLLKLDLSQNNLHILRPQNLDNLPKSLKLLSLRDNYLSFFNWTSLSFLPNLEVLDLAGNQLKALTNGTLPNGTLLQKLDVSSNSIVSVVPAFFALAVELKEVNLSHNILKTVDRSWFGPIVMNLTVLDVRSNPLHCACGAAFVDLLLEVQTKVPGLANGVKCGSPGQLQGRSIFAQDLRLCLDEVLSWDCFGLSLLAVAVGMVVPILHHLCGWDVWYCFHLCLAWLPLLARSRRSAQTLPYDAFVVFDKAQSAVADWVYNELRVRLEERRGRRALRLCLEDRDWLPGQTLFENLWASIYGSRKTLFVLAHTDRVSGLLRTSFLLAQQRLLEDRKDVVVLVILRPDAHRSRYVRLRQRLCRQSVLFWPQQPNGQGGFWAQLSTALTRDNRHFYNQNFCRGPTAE
# Experiment: Antagonist activity at TLR9 in mouse J774 cells assessed as inhibition of 5'-TCTGACRTTCT-X-TCTTRCAGTCT-3'-induced NF-kappaB activation pretreated for 30 mins
# Assay type: functional, cell-based
# Method in brief: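 J774 cells received antagonist at 5, 10 or 20 µg/mL either 30 min before, together with, or 30 min after TLR9 agonist (1 µg/mL). Nuclear extracts were prepared 1 h after agonist addition and NF-κB was assessed by EMSA.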
compound,measurement,value
CO[C@@H]1[C@H](OP(=O)(S)OC[C@H]2O[C@@H](n3ccc(N)nc3=O)C[C@@H]2OP(=O)(S)OC[C@H]2O[C@@H](n3ccc4c(=O)[nH]c(N)nc43)C[C@@H]2OP(=O)(S)OC[C@H]2O[C@@H](n3cc(C)c(=O)[nH]c3=O)C[C@@H]2OP(=O)(S)OC[C@H]2O[C@@H](n3cc(C)c(=O)[nH]c3=O)C[C@@H]2OP(=O)(S)OC[C@H]2O[C@@H](n3ccc(N)nc3=O)C[C@@H]2OP(=O)(S)OC[C@H]2O[C@@H](n3cc(C)c(=O)[nH]c3=O)C[C@@H]2OP(=O)(S)OC[C@H]2O[C@@H](n3ccc(N)nc3=O)C[C@@H]2OP(=O)(S)OC[C@H]2O[C@@H](n3cc(C)c(=O)[nH]c3=O)C[C@@H]2OP(=O)(S)OC[C@H]2O[C@@H](n3cnc4c(=O)[nH]c(N)nc43)C[C@@H]2OP(=O)(S)OC[C@H]2O[C@@H](n3cc(C)c(=O)[nH]c3=O)C[C@@H]2O)[C@@H](COP(=O)(S)O[C@H]2[C@@H](OC)[C@H](n3cnc4c(=O)[nH]c(N)nc43)O[C@@H]2COP(=O)(S)O[C@H]2C[C@H](n3cc(C)c(=O)[nH]c3=O)O[C@@H]2COP(=O)(S)O[C@H]2C[C@H](n3ccc(N)nc3=O)O[C@@H]2COP(=O)(S)O[C@H]2C[C@H](n3cc(C)c(=O)[nH]c3=O)O[C@@H]2COP(=O)(S)O[C@H]2C[C@H](n3cnc4c(N)ncnc43)O[C@@H]2COP(=O)(S)O[C@H]2C[C@H](n3cc(C)c(=O)[nH]c3=O)O[C@@H]2COP(=O)(S)O[C@@H]2C[C@@H](n3ccc(N)nc3=O)O[C@H]2CO)O[C@H]1n1cnc2c(N)ncnc21 (stereo partly specified),Activity,Active
